HNF4A DNA FP – change in binding of human HNF4 alpha to DNA. HNF4a-FITC DNA binding, fluorescence polarization, 1 h. activity change, % at 10 µM. 360,000 compounds, 0.3% hits. AID 1224865; in the data active = activity change above about 30%, passing the limit was not always enough
Target sequence (P41235 whole entry, looked up): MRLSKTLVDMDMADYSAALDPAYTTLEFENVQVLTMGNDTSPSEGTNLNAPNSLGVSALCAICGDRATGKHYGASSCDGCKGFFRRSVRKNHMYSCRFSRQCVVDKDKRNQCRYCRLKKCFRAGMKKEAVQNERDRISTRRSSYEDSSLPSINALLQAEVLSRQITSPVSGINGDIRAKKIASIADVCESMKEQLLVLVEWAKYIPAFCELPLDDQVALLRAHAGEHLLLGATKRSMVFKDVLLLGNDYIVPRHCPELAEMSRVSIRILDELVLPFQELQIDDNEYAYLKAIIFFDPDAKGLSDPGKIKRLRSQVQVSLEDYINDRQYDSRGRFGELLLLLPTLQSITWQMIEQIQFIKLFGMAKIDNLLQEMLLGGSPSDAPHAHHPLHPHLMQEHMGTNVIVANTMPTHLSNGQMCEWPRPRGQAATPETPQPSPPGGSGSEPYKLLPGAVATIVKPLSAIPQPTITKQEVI
Rpn11 block – inhibitors of human proteasome Rpn11; O00487; human 26S proteasome, Ub4-pepOG fluorescence polarization; 20S core pre-blocked with epoxomicin; inhibition, % at 20 µM; 360,000 compounds, 0.59% hits;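 active = inhibition at 20 µM, scaled to each plate's controls, above about 33%, limit read from the data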
Myeloid diff MLP – myeloid differentiation induction; 360,000 compounds, 1% hits; ER-HoxA9 myeloid progenitors, lysozyme-GFP differentiation, flow cytometry; AID 624256; calls only at 10 µM;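 active = normalized GFP-positive differentiation at or above the plate's own cutoff, the solvent-only control mean plus 3 SD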;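 also: cells exposed to compound for four days before flow analysis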
TPT1 inhibitor – C. albicans TPT1 enzyme inhibition | 300,000 compounds, 0.81% hits | inhibition, % at 5 µM | AID 1962 | recombinant caTPT1, FP RNA substrate dephosphorylation;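 active = inhibition above the mean of all tested compounds plus 3 SD, set per screening campaign, cut at about 24% in these data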;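 also: plate controls were DMSO alone for no effect and ferristatin control at 100 nM for full effect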
CSN inh – CSN deneddylation inhibition; inhibition, % at 12.5 µM; AID 651999; Purified CSN, SCF-Nedd8-OG deneddylation, fluorescence polarization; 360,000 compounds, 0.38% hits;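 active = pattern-corrected inhibition above about 35%, with an unprinted fluorescence ratio check between 0.5 and 1.5, limit read from the data, passing the limit was not always enough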;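 also: 0% = enzyme with substrate and 100% = substrate without enzyme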
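Detection – fluorescence polarization · System – HEK293T-derived human Csn5 enzyme · Controls – substrate-only high control, full reaction low control · Timing – 90 min, room temperature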
* marks the source's active call; other numbers are inactive results; i = inactive; / = no result shown; + = active, no number. Only some compounds are listed: those with a hit (about 2.3% of all), similar ones and a draw of the others.

SMILES	HNF4A DNA FP	Rpn11 block	Myeloid diff MLP	TPT1 inhibitor	CSN inh
CCN(CC)S(=O)(=O)c1cccc(N2CC(O)=C(c3ccccc3)C2=N)c1	-1	-7	i	-6	0
C/C(=N\NC(=O)C1CC1)c1ccccc1O	-2	-5	i	1	-10
CSCc1cccc(C(=O)OC(C)C(=O)Nc2c(C)n(C)n(-c3ccccc3)c2=O)c1 (stereo unspecified)	-1	7	i	/	-6
Cc1ccsc1C(=O)N1CCCC(C)(C(=O)O)C1 (stereo unspecified)	3	2	i	/	-3
CN(C)CCCNC(=O)OC1CC2CC1[C@H]1CCCCN1C2=O (stereo partly specified)	8	/	i	/	3
Nc1ccccc1Nc1ccccc1	12	15	+	8	6
COc1ccc(-c2csc(N3CCN(c4cc5c(cc4Cl)nc(-c4ccncc4)n5CCOCCO)CC3)n2)cc1	12	11	i	22	-4
COc1ccc(C2=NS(=O)(=O)N(C)C(C(=O)Nc3ccc(C(C)=O)cc3)=C2)cc1OC	-3	-3	i	-6	-1
COCCNS(=O)(=O)c1ccc2c3c(cccc13)C(=O)N2C	5	4	i	-1	-1
COc1ccc(C(=O)/C=C/c2ccc(OC)c(Cn3nnc4ccccc43)c2)cc1	-5	10	+	4	-10
CN(/N=C/c1c[nH]c2ccccc12)c1cnn(-c2ccc(F)c(Cl)c2)c(=O)c1Cl	64*	/	i	-1	48*
O=S(N1CCc2ccccc21)C12CC3CC(CC(C3)C1)C2 (stereo unspecified)	1	-7	+	-1	-8
Nc1nc(SCC(=O)NCC2CCCO2)[nH]c(=O)c1NC(=O)c1ccco1 (stereo unspecified)	3	4	i	-1	46*
N#Cc1ccc(/C=C/C(=O)c2ccco2)cc1	2	-16	i	-1	3
CCCC/C=C/C(NC(=O)CCc1ccccc1)c1ccccc1 (stereo unspecified)	1	-2	+	1	1
CCOc1ccccc1C(=O)NCc1ccc2c(c1)OCO2	1	-1	i	-3	-9
Cc1sc2nc(COC(=O)c3ccc(N4CCCC(C)C4)c([N+](=O)[O-])c3)[nH]c(=O)c2c1C (stereo unspecified)	3	1	i	2	-3
O=S(=O)(c1ccc(F)cc1)N1CCc2ccccc21	76*	21	i	-1	48*
COc1ccccc1C(CNC(=O)c1cccc(S(=O)(=O)N2c3ccccc3CC2C)c1)N(C)C (stereo unspecified)	3	-6	i	/	-6
CCCCN1C(=O)/C(=C/C=C2\Oc3ccccc3N2CC)SC1=S	117	/	+	/	6
Cc1nn(CCc2nn[nH]n2)c2nc(-c3ccc(C4CCCCC4)cc3)cc(C(F)(F)F)c12	-37	2	+	4	16
CC(C)N1C(=O)c2ccccc2NC(=O)C1C(=O)NCc1cccc(C(F)(F)F)c1 (stereo unspecified)	-2	/	i	/	-3
Cc1ccc(NC(=O)CN2CCC(Cc3ccccc3)CC2)cc1S(=O)(=O)N(C)C	2	8	+	1	-7
CN(C)c1ccc(N=C/C=C2\N(C)c3ccccc3C2(C)C)cc1	23	29	+	9	12
Cc1ccc(NC(=O)Cn2c(=O)cnc3ccccc32)cc1S(=O)(=O)N1CCOCC1	0	7	i	/	-2
SMILES	HNF4A DNA FP	Rpn11 block	Myeloid diff MLP	TPT1 inhibitor	CSN inh
COCCCNC(=O)C[C@H]1C[C@H](C(=O)N2CCCCC2)[C@@]2(C)c3[nH]c4ccc(Cl)cc4c3CCN2C1=O	-1	-4	+	/	4
O=c1[nH]c2cc3ccccc3cc2nc1-c1nnnn1C1CCCC1	-8	/	+	/	1
COc1cccc2cc(C(=O)N3CC(C)OC(C)C3)c(=O)oc12 (stereo unspecified)	3	4	i	0	-2
N#CCSc1nnc(COc2ccc3ccccc3c2)o1	0	-3	i	-1	1
CN(C)/C=C1\C=C2C(=O)c3ccccc3N2C1=O	-110	-163	+	-14	-76
COc1ccc(C2=Nc3ccccc3N(C(=O)c3ccc(C(F)(F)F)cc3)C2C(=O)NCc2ccccc2)cc1 (stereo unspecified)	2	/	i	/	-2
Cc1ccc(Nc2nnc(SC3CCOC3=O)s2)cc1 (stereo unspecified)	0	-5	i	-2	9
Cc1ccccc1CN1CCN(C(C)C(=O)NNC(=O)c2ccc(F)cc2)CC1 (stereo unspecified)	-1	-3	i	/	-2
Cc1cccc(NC(=S)N(CCN(C)C)C(C)c2cccnc2)c1 (stereo unspecified)	-1	-4	i	2	3
CCCOC(=O)c1cc(-c2ccc(/C=C3/C(=O)N(C)C(=O)C(C#N)=C3C)o2)ccc1Cl	3	7	i	24*	9
O=C(O)c1ccccc1NC(=O)c1ccccc1Nc1ccccc1	-3	-9	+	-5	2
CCOC(=O)c1cccc(OS(=O)(=O)Cc2ccccc2)c1	7	-1	i	0	1
Cn1ccc2c(-c3ccc(C(=O)O)cc3)cc3c(c21)C1CCC3C1 (stereo unspecified)	0	3	i	/	3
O=C(Cc1ccc([N+](=O)[O-])cc1)N1CCCCCC1	3	-1	i	-2	0
CCCCCCCCN1C(=O)[C@H](CC(=O)NCCc2ccccc2OC)C[C@@]2(C(=O)OC)CC(C)(C)CC=C12	2	/	i	/	1
CC1CCC(NC(=O)CCS(=O)(=O)c2ccc3c(c2)CCN3C(=O)C2CC2)CC1 (stereo unspecified)	-1	-11	+	-3	-4
C=CCC(C=C)S(=O)(=O)c1ccc(C)cc1 (stereo unspecified)	-5	-7	+	-5	-1
O=c1c2ccccc2nc(CSc2nnnn2-c2ccccc2)n1-c1ccccc1Cl	1	1	i	0	-2
CCC(C)(NC(=O)c1ccc2c(c1)OCO2)C(=O)NC1CCCCC1 (stereo unspecified)	0	-2	i	0	2
COc1ccc(CCNS(=O)(=O)c2cn(C)cn2)cc1OC	4	6	+	0	0
CC(C)(C)CNC(=O)c1cccc2c1C(=O)c1ccc(N3CCCC3)cc1S2(=O)=O	88	/	i	/	42*
O=C(c1ccco1)N1CCN(c2ncnc3scc(-c4cccs4)c23)CC1	-3	2	+	3	1

Source: PubChem
